Laboratory results: ChEMBL document CHEMBL1133733, “Anilides of (R)-trifluoro-2-hydroxy-2-methylpropionic acid as inhibitors of pyruvate dehydrogenase kinase” (J Med Chem, 2000)
Values belong to the compound of their own block, whether it stands above or below them. The source made the active and inactive calls. The rule behind the calls is not given here.

Experiments:
Homo sapiens = organism: Homo sapiens; assay: Effective concentration in human fibroblasts for increased oxidation of lactate; assay type: functional, organism-based
Procedure, shortened: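 Human fibroblasts incubated with [14C]lactate; PDH complex activation read as conversion of [14C]lactate to 14CO2 (modified Ofenstein assay); EC50 (μM ± standard error).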

[1] = biological target: Pyruvate dehydrogenase kinase (Homo sapiens) (UniProt Q15119+Q15120+Q16654+Q15118); assay: In vitro inhibition of pyruvate dehydrogenase kinase (PDHK) in primary enzymatic assay; Inactive; assay type: protein assay; conditions: Sus scrofa
Procedure, shortened: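 Primary high-throughput enzymatic assay of PDH kinase inhibition using commercial porcine PDH complex; IC50 reported as μM ± standard error.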

[2] = biological target: T1, Pyruvate dehydrogenase kinase (Rattus norvegicus) (UniProt Q63065+A6IPZ9+Q64536+O54937); assay: In vivo percent of control lactate in 24 hr fasted rats at 100 umol/kg oral dose after 5 hours; assay type: functional, organism-based
Procedure, shortened: (§1)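 Normal Sprague–Dawley rats, n = 6/group, fasted 24 h, then dosed orally (μmol/kg); blood lactate sampled at 2, 2.5 or 5 h postdose and expressed as percent of control; significance p < 0.05.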

[3] = biological target: T1, Pyruvate dehydrogenase kinase (Rattus norvegicus); assay: In vivo percent of control lactate in 24 hr fasted rats at 100 umol/kg oral dose after 2.5 hours; assay type: functional, organism-based; procedure, shortened: as §1
[4] = biological target: T1, Pyruvate dehydrogenase kinase (Rattus norvegicus); assay: In vivo percent of control lactate in 24 hr fasted rats at 300 umol/kg oral dose after 2.5 hours; assay type: functional, organism-based; procedure, shortened: as §1
[5] = biological target: T1, Pyruvate dehydrogenase kinase (Rattus norvegicus); assay: In vivo percent of control lactate in 24 hr fasted rats at 30 uM/kg oral dose; assay type: functional, organism-based; conditions: 30 umol/kg; procedure, shortened: as §1
[6] = biological target: T1, Pyruvate dehydrogenase kinase (Rattus norvegicus); assay: In vivo percent of control lactate in 24 hr fasted rats at 100 umol/kg oral dose; assay type: functional, organism-based; procedure, shortened: as §1
[7] = biological target: T1, Pyruvate dehydrogenase kinase (Rattus norvegicus); assay: In vivo percent of control lactate in 24 hr fasted rats at 250 umol/kg oral dose; assay type: functional, organism-based; procedure, shortened: as §1
[8] = biological target: T1, Pyruvate dehydrogenase kinase (Rattus norvegicus); assay: In vivo percent of control lactate in 24 hr fasted rats at 300 umol/kg oral dose after 5 hours; assay type: functional, organism-based; procedure, shortened: as §1
[9] = biological target: T1, Pyruvate dehydrogenase kinase (Rattus norvegicus); assay: In vivo percent of control lactate in 24 hr fasted rats at 30 uM/kg oral dose after 2.5 hours; assay type: functional, organism-based; procedure, shortened: as §1
[10] = biological target: T1, Pyruvate dehydrogenase kinase (Rattus norvegicus); assay: In vivo percent of control lactate in 24 hr fasted rats at 30 uM/kg oral dose after 5 hours; assay type: functional, organism-based; procedure, shortened: as §1
[11] = Half-life after oral administration (100 uM/Kg); assay type: ADME, organism-based; conditions: in vivo
Procedure, shortened: (§2)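 Plasma levels of parent drug profiled in rats after a single oral dose; t1/2, AUC (0–8 h), Tmax and Cmax derived from the plasma concentration–time profile.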

[12] = Cmax after oral dosing of 100 umol/Kg; assay type: ADME, organism-based; design: dose 100 umol/Kg, route oral; conditions: in vivo; procedure, shortened: as §2
[13] = Tmax after oral dosing of 100 uM/Kg; assay type: ADME, organism-based; conditions: in vivo; procedure, shortened: as §2
[14] = Area Under Curve after oral dosing of 100 uM/Kg; assay type: ADME; procedure, shortened: as §2
[15] = biological target: T1, Pyruvate dehydrogenase kinase (Rattus norvegicus); assay: In vivo percent of control lactate in 24 hr fasted rats at 10 uM/kg oral dose after 2.5 hours; assay type: functional, organism-based; procedure, shortened: as §1

- NA [1]: inactive
SMILES: CC(O)(C(=O)Nc1cc(C(=O)O)ccc1Cl)C(F)(F)F (stereo unspecified)

- NA [1]: inactive
SMILES: CC(O)(C(=O)Nc1ccccc1-c1ccccc1)C(F)(F)F (stereo unspecified)

- NA [1]: inactive
SMILES: CC(O)(C(=O)Nc1cccc(C(F)(F)F)c1)C(F)(F)F (stereo unspecified)

- Control [2]: 70%
- Control [3]: 82%
SMILES: C[C@@](O)(C(=O)Nc1ccc(S(=O)(=O)N2CCC(N)C2)cc1Cl)C(F)(F)F (stereo partly specified)

- Control [7]: 65%
SMILES: C[C@@](O)(C(=O)Nc1ccc(S(C)(=O)=O)cc1Cl)C(F)(F)F

- Control [6]: 94%
SMILES: C[C@@](O)(C(=O)Nc1ccc(C(=O)NCCCCCC(=O)[O-])cc1Cl)C(F)(F)F.[Na+]

- Control [2]: 84%
- Control [3]: 71%
SMILES: C[C@@](O)(C(=O)Nc1ccc(S(=O)(=O)NCCN2CCOCC2)cc1Cl)C(F)(F)F

- Control [6]: 115%
SMILES: C[C@@](O)(C(=O)Nc1ccc(C(=O)N[C@@H](Cc2ccccc2)C(=O)[O-])cc1Cl)C(F)(F)F.[Na+]

- Control [5]: 101%
SMILES: C[C@@](O)(C(=O)Nc1ccc(C(=O)N[C@@H](Cc2ccc(-c3ccccc3)cc2)C(=O)O)cc1Cl)C(F)(F)F

- Control [2]: 84%
- Control [3]: 64%
SMILES: C[C@@](O)(C(=O)Nc1ccc(S(=O)(=O)NCc2ccccn2)cc1Cl)C(F)(F)F

- NA [1]: inactive
SMILES: CCCCCCNC(=O)c1ccc(Cl)c(NC(=O)C(C)(O)C(F)(F)F)c1 (stereo unspecified)

- NA [1]: inactive
SMILES: CC(O)(C(=O)Nc1cc(C(=O)N2CCCCC2)ccc1Cl)C(F)(F)F (stereo unspecified)

- Control [7]: 78%
SMILES: CC(O)(C(=O)Nc1ccc(C#N)cc1Cl)C(F)(F)F (stereo unspecified)

- NA [1]: inactive
SMILES: CC(O)(C(=O)Nc1cc(C(=O)c2ccccc2)ccc1Cl)C(F)(F)F (stereo unspecified)

- Control [5]: 114%
SMILES: CN(CCCO)C(=O)c1ccc(NC(=O)[C@@](C)(O)C(F)(F)F)c(Cl)c1

- Control [6]: 88%
SMILES: C[C@@](O)(C(=O)Nc1ccc(C(=O)NCCCO)cc1Cl)C(F)(F)F

- Control [5]: 94%
SMILES: C[C@@H](C(=O)[O-])N(C)C(=O)c1ccc(NC(=O)[C@@](C)(O)C(F)(F)F)c(Cl)c1.[Na+]

- Control [2]: 62%
- Control [3]: 76%
SMILES: C=CCNS(=O)(=O)c1ccc(NC(=O)[C@@](C)(O)C(F)(F)F)c(Cl)c1

Further lines, the compound ahead of its results:

SMILES: CCCCCCNC(=O)c1ccc(NC(=O)C(C)(O)C(F)(F)F)c(Cl)c1 (stereo unspecified)
- EC50 (Homo sapiens): 5.5 µM

SMILES: C[C@@](O)(C(=O)Nc1ccc(S(=O)(=O)NCCc2ccc(F)cc2)cc1Cl)C(F)(F)F
- Control [2]: 69%
- Control [3]: 124%

SMILES: COc1ccc(NC(=O)C(C)(O)C(F)(F)F)cc1 (stereo unspecified)
- EC50 (Homo sapiens): 43.1 µM

SMILES: C[C@@](O)(C(=O)Nc1ccc(S(=O)(=O)N2CCNCC2)cc1Cl)C(F)(F)F
- Control [4]: 77%

SMILES: C[C@@](O)(C(=O)Nc1ccc(C(=O)N[C@@H](CCc2ccccc2)C(=O)O)cc1Cl)C(F)(F)F
- Control [5]: 97%

SMILES: CC(O)(C(=O)Nc1ccc(C(=O)N2CCCCC2)cc1Cl)C(F)(F)F (stereo unspecified)
- EC50 (Homo sapiens): 0.71 µM

SMILES: Cc1cccc(C)c1NC(=O)C(C)(O)C(F)(F)F (stereo unspecified)
- NA [1]: inactive

SMILES: C[C@@](O)(C(=O)Nc1ccc(C(=O)N2CCN(c3ccccn3)CC2)cc1Cl)C(F)(F)F
- Control [6]: 63%

SMILES: CC(C)[C@@H](C(=O)[O-])N(C)C(=O)c1ccc(NC(=O)[C@@](C)(O)C(F)(F)F)c(Cl)c1.[Na+]
- Control [5]: 87%

SMILES: CC(=O)c1ccccc1NC(=O)C(C)(O)C(F)(F)F (stereo unspecified)
- EC50 (Homo sapiens): 14 µM

SMILES: C[C@@](O)(C(=O)Nc1ccc(C(=O)O)cc1Cl)C(F)(F)F
- EC50 (Homo sapiens): 1.4 µM

SMILES: COC(=O)c1ccc(Cl)c(NC(=O)C(C)(O)C(F)(F)F)c1 (stereo unspecified)
- NA [1]: inactive

SMILES: CC(C)CNS(=O)(=O)c1ccc(NC(=O)C(C)(C)O)c(Cl)c1
- Control [2]: 95%
- Control [8]: 76%
- Control [3]: 101%
- Control [4]: 69%

SMILES: C[C@@](O)(C(=O)Nc1ccc(S(=O)(=O)NCCCN2CCCC2=O)cc1Cl)C(F)(F)F
- Control [2]: 52%
- Control [9]: 87%
- Control [3]: 51%
- Control [10]: 66%

SMILES: COC(=O)[C@H](Cc1c[nH]c2ccccc12)N(C)C(=O)c1ccc(NC(=O)[C@@](C)(O)C(F)(F)F)c(Cl)c1
- Control [5]: 102%

SMILES: CC(O)(C(=O)Nc1cccc(C(=O)O)c1Cl)C(F)(F)F (stereo unspecified)
- half-life [11]: 276 min
- Cmax [12]: 87.3 µM
- Tmax [13]: 30 min
- AUC [14]: 143 µM·h

SMILES: CC(O)(C(=O)Nc1ccc(C(=O)c2ccccc2)cc1Cl)C(F)(F)F (stereo unspecified)
- EC50 (Homo sapiens): 30 µM

SMILES: CC(O)(C(=O)Nc1cccc(C(=O)c2ccccc2)c1Cl)C(F)(F)F (stereo unspecified)
- EC50 (Homo sapiens): 11 µM

SMILES: CC(O)(C(=O)Nc1ccccc1Cl)C(F)(F)F (stereo unspecified)
- EC50 (Homo sapiens): 5.4 µM

SMILES: COc1ccc(Cl)c(NC(=O)C(C)(O)C(F)(F)F)c1 (stereo unspecified)
- NA [1]: inactive

SMILES: COC(=O)c1cccc(NC(=O)C(C)(O)C(F)(F)F)c1Cl (stereo unspecified)
- EC50 (Homo sapiens): 13.8 µM

SMILES: CC(O)(C(=O)Nc1cccc(C(=O)c2ccccc2)c1)C(F)(F)F (stereo unspecified)
- EC50 (Homo sapiens): 10 µM

SMILES: CC(C)CNS(=O)(=O)c1ccc(NC(=O)[C@@](C)(O)C(F)(F)F)c(Cl)c1
- Control [2]: 60%
- Control [9]: 83%
- Control [3]: 69%
- Control [15]: 100%

SMILES: C[C@@](O)(C(=O)Nc1ccc(C(=O)N2CCOCC2)cc1Cl)C(F)(F)F
- Control [6]: 64%

SMILES: CCOCCCNS(=O)(=O)c1ccc(NC(=O)[C@@](C)(O)C(F)(F)F)c(Cl)c1
- Control [2]: 70%
- Control [3]: 72%
